# High-throughput results as filed in PubChem BioAssay.
# Compounds with a hit are over-represented: about 3.3% of the library has one in this group of screens.
# Cl transport mod = KCC2 cotransporter modulators, thallium flux, primary screen, cell-based, HEK293 KCC2, FluoZin-2 fluorescence, MLSMR; hit rate 2.2% among 190,000; KCC2 cells, thallium flux FluoZin-2 fluorescence; B-score of Tl+ flux slope (higher = more flux/activation; lower = inhibition) at 10 µM; AID 1456, 2008;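 active means thallium flux slope and its plate-corrected score both differing from the plate sample mean at a set confidence after two filtering rounds, in either direction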;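 further: slope of fluorescence scaled to starting intensity during 10 to 20 s after thallium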
# PMI act hi M6P = human PMI activators, high substrate, primary screen, biochemical, fluorescence intensity, near-saturating mannose 6-phosphate. Mannose-6-phosphate isomerase (Homo sapiens), P34949. coupled PMI enzyme assay, resazurin fluorescence, 20 min; active compounds read high; 1 = untreated enzyme, 0 = substrate-free blank. activation factor at 20 µM. hit rate 0.34% among 190,000;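 active means activation factor of 2 or more at 20 µM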
#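 test system = human PMI in coupled enzyme assay | medium = HEPES-buffered pH 7.4 with magnesium and detergent | also added = 1.0 mM mannose-6-phosphate substrate with 0.22 mM NADP+ | compound = 20 µM single dose | times = 20 min incubation at room temperature | measured by = resorufin fluorescence (Ex 544/Em 590 nm) from resazurin via diaphorase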
# ABCB1 block = ABCB1 efflux pump inhibitors, primary screen, cell-based, multiplex, flow cytometry, ABCG2 counter-screen; CCRF-Adr cells, JC-1 efflux; ATP-dependent translocase ABCB1 (Homo sapiens), P08183; hit rate 0.067% among 190,000; AID 1326, 2008; inhibition, % at 6.6 µM; in the data active means inhibition above about 40%;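 further: 0% = vehicle and 100% = reference inhibitor; higher value means more JC-1 retained so stronger ABCB1 efflux block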
# PMI activator = activators of human PMI, primary screen, biochemical, fluorescence intensity, near-Km mannose 6-phosphate; purified human PMI, coupled resazurin fluorescence, 20 min; active compounds read high; 1 = vehicle control, 0 substrate-free wells; activation factor at 20 µM; hit rate 0.005% among 190,000;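 active means activation factor of 2 or more at 20 µM, relative to plate controls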
# ROMK primary = ROMK potassium channel modulators, primary screen, cell-based, thallium flux, MLSMR library; B-score at 10 µM; Tet-inducible ROMK, thallium flux fluorescence; actives lie on both sides; hit rate 2% among 130,000; ATP-sensitive inward rectifier potassium channel 1 (Homo sapiens), P48048; AID 1918, 2009;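 active means signal ratio slope over the read window, or its plate-corrected B-score, at least 3 SD from the plate mean, either direction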;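 further: B-score of the F/F0 ratio slope over 7 to 12 s after thallium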
# ABCG2 block = ABCG2 efflux pump inhibitors, primary screen, multiplex with ABCB1, IgMXP3 cells, flow cytometry | Broad substrate specificity ATP-binding cassette transporter ABCG2 (Homo sapiens), Q9UNQ0 | JC-1 efflux | inhibition, % at 6.6 µM | hit rate 0.1% among 190,000 | AID 1325, 2008;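 active means inhibition above 80%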;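 further: 0% = DMSO and 100% = nicardipine control wells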
# Target sequence (Q9UNQ0 whole entry, looked up): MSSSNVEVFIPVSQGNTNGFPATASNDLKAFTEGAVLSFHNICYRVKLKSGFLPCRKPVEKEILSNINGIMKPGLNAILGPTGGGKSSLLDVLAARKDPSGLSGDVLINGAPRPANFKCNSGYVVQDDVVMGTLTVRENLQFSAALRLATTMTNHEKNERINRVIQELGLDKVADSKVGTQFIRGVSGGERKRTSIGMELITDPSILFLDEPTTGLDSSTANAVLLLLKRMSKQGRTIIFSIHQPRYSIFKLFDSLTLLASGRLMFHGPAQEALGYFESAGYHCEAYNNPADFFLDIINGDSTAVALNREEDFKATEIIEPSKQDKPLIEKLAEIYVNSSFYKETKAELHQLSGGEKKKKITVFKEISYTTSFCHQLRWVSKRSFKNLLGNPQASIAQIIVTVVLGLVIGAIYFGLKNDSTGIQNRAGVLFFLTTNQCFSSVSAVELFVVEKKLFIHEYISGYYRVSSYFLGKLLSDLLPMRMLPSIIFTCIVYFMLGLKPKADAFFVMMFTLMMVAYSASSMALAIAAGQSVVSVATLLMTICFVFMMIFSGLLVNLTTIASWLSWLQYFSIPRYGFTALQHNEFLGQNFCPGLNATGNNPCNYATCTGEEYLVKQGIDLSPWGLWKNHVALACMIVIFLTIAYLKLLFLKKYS
#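 Test system: IgMXP3 (ABCG2) plus far-red-tagged CCRF-Adr (ABCB1) cells. Reagent: JC-1 dye as substrate. Timing: 10 min exposure at 25 °C with rotation, no wash. Measured by: flow cytometric JC-1 green MFI at 530 nm. Read-out: percent efflux inhibition, scaled nicardipine 100% to DMSO 0%. Control set: nicardipine and DMSO wells.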
# KCC2 secondary = KCC2 modulators in sodium-free buffer, confirmation, cell-based, HEK293 KCC2, thallium flux, secondary assay; shares compounds with Cl transport mod; FluoZin2 fluorescence; active compounds read high; normalised thallium flux (F/F0 slope) at 10 µM; hit rate 15% among 3,700; AID 1713, 2009;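 active means thallium flux slope above the same plate's solvent-only control mean plus 3 SD; inconclusive means the two replicate wells disagree; inactive means no significant difference from solvent-only control wells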
# KCC2 bumet counter = thallium flux persisting under bumetanide in KCC2 cells, confirmation, counter-screen for KCC2 modulator project, cell-based, HEK293 KCC2, FluoZin2, secondary assay 3; shares compounds with Cl transport mod; HEK293-KCC2 + bumetanide/ouabain; active compounds read high; normalized thallium flux at 10 µM; hit rate 49% among 3,700;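 active means thallium entry rate above the same plate's blocked-transporter control wells by more than 3 SD; inconclusive means the two repeat wells disagree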;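 further: raw slope of fluorescence over initial fluorescence between 10 and 20 s after thallium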
# KCC2 sec2 = KCC2 modulators without ouabain present, confirmation, cell-based, HEK293 KCC2, thallium flux, FluoZin2, secondary assay 2. shares compounds with Cl transport mod. thallium flux FluoZin2 fluorescence; actives lie on both sides; F/F0 rise rate, 10–20 s post-thallium. normalized thallium flux at 10 µM. hit rate 23% among 3,700;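 active means thallium flux slope more than 3 SD above or below the plate's solvent-only control mean, mostly below; inconclusive means the two repeat wells disagreed; inactive means no significant shift from solvent-only controls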;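 further: raw slope with 0.1% DMSO as baseline and bumetanide as block control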
# HEK293 Tl flux = thallium flux modulation in parental HEK cells, confirmation, counter-screen for KCC2 modulator project, cell-based, counterscreen 1; thallium flux rate (normalised fluorescence) at 10 µM; hit rate 46% among 3,700; shares compounds with Cl transport mod; HEK293 parental cells, thallium flux FluoZin2, ouabain; baseline-ratio fluorescence slope, 10–20 s after thallium; AID 1716, 2009;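 active means thallium flux rate significantly above the same plate's solvent-only control wells, beyond their mean plus 3 SD; inconclusive means the two replicate wells gave conflicting results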
# KCC2 retest ouab = KCC2 inhibitors and activators, ouabain retest, confirmation, HEK-KCC2 cells; shares compounds with Cl transport mod; HEK293-KCC2, thallium flux FluoZin2 fluorescence; bidirectional: low = inhibitor, high = activator; raw Tl+ flux slope (below DMSO = inhibition, above = activation) at 10 µM; hit rate 48% among 3,700;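 active means thallium flux slope beyond 3 SD from same-plate DMSO control mean in most replicates, usually higher, sometimes lower; inconclusive means repeat tests gave conflicting results; inactive means no significant difference from controls in most replicates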;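 further: slope of initial-normalized fluorescence between seconds 10 and 20 after thallium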
# HEK counter2 = native HEK Tl+ uptake effects, second counter-screen – HEK cells, counterscreen 2, counter-screen for KCC2 modulator project, confirmation; shares compounds with Cl transport mod; HEK293 parental, thallium flux FluoZin-2 fluorescence slope; thallium flux slope at 10 µM; hit rate 33% among 3,700; AID 1718, 2009;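 active means thallium flux slope above the same plate's solvent-control mean plus 3 SD in both duplicate wells; inconclusive means duplicate wells that disagreed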;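 further: run without ouabain in cells lacking the KCC2 cotransporter; slope of fluorescence scaled to its starting value between 10 and 20 s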
# The depositor's hits bear a star; u = inconclusive; x = not tested or not shown.
SMILES,Cl transport mod,PMI act hi M6P,ABCB1 block,PMI activator,ROMK primary,ABCG2 block,KCC2 secondary,KCC2 bumet counter,KCC2 sec2,HEK293 Tl flux,KCC2 retest ouab,HEK counter2
O=C(N/N=C/c1ccc(Br)o1)c1cc([N+](=O)[O-])cc([N+](=O)[O-])c1,12*,0.9,1,1,0.14,5,u,0.024*,0.028,0.0098*,0.026*,u
CCOc1ccc(-c2nc(C#N)c(N3CCN(Cc4ccccc4)CC3)o2)cc1,-4.3*,1,2,1,x,6,0.0078,0.0066,0.027,0.0071,0.023*,0.01
O=C(CN1C(=O)NC(Cc2ccccc2)C1=O)NC(=O)NC1CCCCC1 (configuration not stated),-4.6*,0.9,1,1,x,4,0.018,0.004,u,0.008,0.015*,0.01
Cc1ccc(-n2cc(CNC(C)Cn3cncn3)c(-c3ccc(F)cc3)n2)cc1 (configuration not stated),-0.46,1.1,3,1,-1.6,27,x,x,x,x,x,x
O=C(CCNC(=O)c1ccccc1Cl)Nc1nc(-c2ccc(F)cc2)cs1,-4.2*,1.1,0,1,x,0,0.0062,0.0061,0.032,0.0083,0.014*,0.011
O=C(NNC(=O)c1ccc(Oc2ccc(C3SCCS3)cc2)o1)c1ccc(Cl)cc1,5.4*,x,x,x,-0.51,x,0.0081,0.026*,0.031,0.01*,0.032*,0.01*
CCc1nnc(NC(=O)CSc2ncc(-c3ccccc3)n2CC)s1,-0.71,1,0,1,1.5,12,x,x,x,x,x,x
Cc1ccc(C)[n+](CC(=O)N2CCCCC2)c1,-0.0008,1,0,1,-0.036,1,x,x,x,x,x,x
c1cc2c(cc1-c1csc(NNC3=NCCCCC3)n1)OCCO2,3.6*,1.5,0,1.2,x,7,0.0075,0.0055,0.034,0.008,0.019,0.011
COc1ccc(C2SCCN2S(=O)(=O)c2ccc(F)cc2)cc1OC (configuration not stated),-0.41,0.9,1,0.8,x,2,x,x,x,x,x,x
Cc1ccc2c(c1)/C(=C/c1ccco1)C(=O)N2,-0.12,1,0,1,1.1,0,x,x,x,x,x,x
COc1ccccc1/C=C/C(=O)NC(=S)Nc1ccc(S(=O)(=O)N(C)c2ccccc2)cc1,-0.058,1,0,1,x,0,x,x,x,x,x,x
Cc1[nH]c(N=Nc2ccccc2)nc1N=Nc1ccccc1,76*,x,x,x,0.87,x,0.04*,0.14*,0.059*,0.096*,0.098*,0.027*
O=C(CSc1nnc(NCc2ccccc2)s1)c1ccco1,-0.7,1,0,1,-0.0025,0,x,x,x,x,x,x
O=C(Cn1nc(-c2ccccc2)ccc1=O)NCc1ccc2c(c1)OCO2,-3.3*,0.9,0,0.9,-1,1,0.0051,u,0.025*,0.0077,u,0.011
Cc1ccc(C)c(N(C)C(=O)COc2cc(=O)n(C)c3ccccc23)c1,-4.1*,1,0,1,x,4,0.0082,0.0055,0.029,0.0063,0.021,0.0092
Cc1cccc(OCc2n[nH]c(=S)n2Cc2ccccc2)c1,8.9*,0.9,-1,0.9,-1.2,0,0.013*,0.062*,0.033,0.018*,0.026,0.012*
CC(=O)c1c(C)nc(-c2ccc(Cl)cc2)nc1N=CN(C)C,x,0.9,0,0.9,-1.2,4,0.0054,0.0043,0.033,0.0079,0.019,0.011
COc1ccc(Cl)cc1N(CC(=O)NCC(C)C)S(=O)(=O)c1ccc(C)c([N+](=O)[O-])c1,-0.48,1.1,1,0.8,2,6,x,x,x,x,x,x
COC(=O)c1ccc2c(=O)n(-c3ccccc3F)c(=S)[nH]c2c1,5.6*,1.1,-1,1.2,-0.41,-1,0.016,0.018*,0.032,0.012*,0.022*,0.013*
CC1CCN(C(=S)NC(=O)c2cccs2)CC1,56*,1,0,1,x,0,0.033*,0.083*,u,0.055*,0.069*,0.019*
C/C(N)=C(/C#N)C(=O)COC(=O)c1ccc(C#N)cc1,0.098,1,0,1.1,0.81,4,x,x,x,x,x,x
O=C(N/N=C/c1ccc(Br)s1)c1cccs1,112*,x,x,x,x,x,0.014*,0.086*,0.034,0.04*,0.049*,0.034*
CC1(c2nnc(-c3ccc(F)cc3)o2)CC(c2ccc([N+](=O)[O-])cc2)=NO1 (configuration not stated),0.53,x,x,x,x,x,x,x,x,x,x,x
Nc1ccc2c(c1)ncn2CCCn1cnc2cc(N)ccc21,x,0.9,0,0.9,-1.1,0,0.0075,0.0046,u,0.0075,0.018,0.011
